We go through 15 molecules from ChEMBL document CHEMBL2401714, “New linezolid-like 1,2,4-oxadiazoles active against Gram-positive multiresistant pathogens” (Eur J Med Chem, 2013).

Data set [1] concerns Staphylococcus aureus. In words: Antibacterial activity against methicillin-susceptible Staphylococcus aureus M923 assessed as growth inhibition after 18 to 24 hrs by broth microdilution method. It is filed as functional. In short, it runs like this:
(§1)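 CLSI broth microdilution against S. aureus isolates. Two-fold serial dilutions were made in Mueller-Hinton broth, with DMSO as the compound solvent. An equal volume of inoculum (1 × 10⁶ CFU/mL) was added to each well. MIC was taken as the lowest concentration giving no visible turbidity of the medium.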

The subject of data set [2] is Staphylococcus aureus. In words: Antibacterial activity against methicillin-resistant Staphylococcus aureus F511 assessed as growth inhibition after 18 to 24 hrs by broth microdilution method. It is filed as functional. The gist of the method: (§2)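 CLSI broth microdilution: serial 2-fold dilutions of each compound in Mueller-Hinton broth, with DMSO as solvent. An equal volume of inoculum (1 × 10⁶ CFU/mL) is added to each well holding the dilutions. MIC is the lowest concentration causing no visible turbidity. Values are expressed in […]. Clinical MRSA collection isolates 433 and F511, and reference strain Mu50.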

Data set [3] relates to Staphylococcus aureus. Briefly: Antibacterial activity against methicillin-resistant Staphylococcus aureus 433 assessed as growth inhibition after 18 to 24 hrs by broth microdilution method. It is filed as functional. In short, it runs like this:
as §2

The test system of data set [4] is Staphylococcus aureus. In words: Antibacterial activity against methicillin-resistant Staphylococcus aureus ATCC 700699 assessed as growth inhibition after 18 to 24 hrs by broth microdilution method. It is filed as functional. The gist of the method: as §2
For data set [5], the system named is Staphylococcus aureus. In words: Antibacterial activity against methicillin-susceptible Staphylococcus aureus ATCC 29213 assessed as growth inhibition after 18 to 24 hrs by broth microdilution method. It is filed as functional. The gist of the method: as §1
Data set [6] relates to HepG2. In words: Cytotoxicity against human HepG2 cells assessed as reduction of cell viability at 5 to 400 ug/ml by MTT assay. It is filed as cell-based. The gist of the method:
(§3)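 Cells were exposed to increasing compound concentrations, with a DMSO solvent control. HepG2 and HaCaT were grown in DMEM, and PK15 in DMEM/M199 (1:1), all with 10% heat-inactivated fetal serum. MTT (5 mg/mL stock, 1.2 mM final) was added for 1 h 30 min at 37 °C. The reaction was stopped with 90% ethanol, cells were spun at 800 × g for 10 min, and A570 was read. Values are means ± S.E. of 3 experiments run in triplicate.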

Data set [7] relates to HaCaT. In words: Cytotoxicity against human HaCaT cells assessed as induction of cell death at => 25 ug/ml by MTT assay relative to control. It is filed as cell-based. In short, it runs like this:
as §3

Data set [8] has as its system HaCaT. In words: Cytotoxicity against human HaCaT cells assessed as reduction of cell viability at 5 ug/ml by MTT assay. It is filed as cell-based. In short, it runs like this:
as §3

Data set [9] in a line: Cytotoxicity against porcine PK-15 cells assessed as reduction of cell viability at 100 ug/ml by MTT assay relative to control. It is filed as cell-based, Sus scrofa. The following applies: pig. In short, it runs like this: as §3
A short description of data set [10]: Cytotoxicity against porcine PK-15 cells assessed as reduction of cell viability at 200 to 400 ug/ml by MTT assay relative to control. The following applies: pig. It is filed as cell-based, Sus scrofa. In short, it runs like this:
as §3

Data set [11] can be described thus: Cytotoxicity against porcine PK-15 cells assessed as reduction of cell viability by MTT assay. It is filed as cell-based, Sus scrofa. Conditions: pig; call rule not given here. The gist of the method: as §3
Data set [12] can be described thus: Cytotoxicity against porcine PK-15 cells assessed as reduction of cell viability at 25 to 200 ug/ml by MTT assay. It is filed as cell-based, Sus scrofa. Conditions: pig. In short, it runs like this:
as §3

In data set [13] the test system is HepG2. Briefly: Cytotoxicity against human HepG2 cells assessed as reduction of cell viability at 400 ug/ml by MTT assay relative to control. It is filed as cell-based. The gist of the method: as §3
For data set [14], the system named is HepG2. Briefly: Cytotoxicity against human HepG2 cells assessed as reduction of cell viability at 50 ug/ml by MTT assay. It is filed as cell-based. In short, it runs like this:
as §3

For data set [15], the system named is HaCaT. Briefly: Cytotoxicity against human HaCaT cells assessed as cell death at 200 to 400 ug/ml by MTT assay relative to control. It is filed as cell-based. The gist of the method:
as §3

Data set [16] can be described thus: Cytotoxicity against porcine PK-15 cells assessed as reduction of cell viability at 5 ug/ml by MTT assay relative to control. It is filed as cell-based, Sus scrofa. The following applies: pig. In short, it runs like this: as §3
Data set [17] can be described thus: Cytotoxicity against porcine PK-15 cells assessed as reduction of cell viability at 5 to 400 ug/ml by MTT assay. The following applies: pig. It is filed as cell-based, Sus scrofa. In short, it runs like this: as §3

Structures are written as SMILES. Converted amounts (≈) assume the structure as drawn. Where only a bound is given, the exact number is not on record here.

On to `Cc1noc(-c2ccc(N3CC(CI)OC3=O)cc2)n1` (racemic), for which the MIC in the data set on Staphylococcus aureus [1] is above 50 µg/mL; in the data set on Staphylococcus aureus [2], 50 µg/mL (≈ 130 µM); in the data set on Staphylococcus aureus [3], 25 µg/mL (≈ 64.9 µM); with Staphylococcus aureus [4], 50 µg/mL (≈ 130 µM); in the data set on Staphylococcus aureus [5], above 50 µg/mL.
As to `Cc1noc(-c2ccc(N3CC(CI)OC3=O)cc2F)n1` (racemic), the minimal inhibitory concentration (MIC) in the data set with Staphylococcus aureus [1] is above 50 µg/mL; in the data set with Staphylococcus aureus [2] it was above 50 µg/mL; with Staphylococcus aureus [3], 50 µg/mL (≈ 124 µM); in the data set on Staphylococcus aureus [4], 50 µg/mL (≈ 124 µM); in the data set on Staphylococcus aureus [5] it was above 50 µg/mL.
For the molecule `Cc1noc(-c2ccc(N3CC(CN=[N+]=[N-])OC3=O)cc2)n1` (racemic), the MIC in the data set on Staphylococcus aureus [1], in the data set on Staphylococcus aureus [2], in the data set with Staphylococcus aureus [3], with Staphylococcus aureus [4] and in the data set on Staphylococcus aureus [5] was above 50 µg/mL throughout.
Consider `Cc1noc(-c2ccc(N3CC(CN=[N+]=[N-])OC3=O)cc2F)n1` (racemic), for which the minimum inhibitory concentration (MIC) in the data set on Staphylococcus aureus [1], in the data set with Staphylococcus aureus [2], with Staphylococcus aureus [3], with Staphylococcus aureus [4] and with Staphylococcus aureus [5] was above 50 µg/mL in each case.
`CC(=O)NCC1CN(c2ccc(-c3nc(C)no3)cc2)C(=O)O1` (racemic): the MIC was 6.25 µg/mL (≈ 19.8 µM) in the data set with Staphylococcus aureus [1]; 12.5 µg/mL (≈ 39.5 µM) in the data set on Staphylococcus aureus [2]; 1.6 µg/mL (≈ 5.06 µM) in the data set on Staphylococcus aureus [3]; 6.25 µg/mL (≈ 19.8 µM) in the data set with Staphylococcus aureus [4]; 12.5 µg/mL (≈ 39.5 µM) in the data set with Staphylococcus aureus [5].
As to `CC(=O)NCC1CN(c2ccc(-c3nc(C)no3)c(F)c2)C(=O)O1` (racemic), the MIC with Staphylococcus aureus [1] is 6.25 µg/mL (≈ 18.7 µM); in the data set with Staphylococcus aureus [2], 12.5 µg/mL (≈ 37.4 µM); with Staphylococcus aureus [3], 1.6 µg/mL (≈ 4.79 µM); in the data set on Staphylococcus aureus [4], 6.25 µg/mL (≈ 18.7 µM); in the data set on Staphylococcus aureus [5], 12.5 µg/mL (≈ 37.4 µM).
Regarding `CC(=S)NCC1CN(c2ccc(-c3nc(C)no3)cc2)C(=O)O1` (racemic), the Activity result in the data set with HepG2 [6] is listed as “Toxic”; in the data set with HaCaT [7] it was above 60%; in the data set on HaCaT [8] it was “Toxic”; in [9] it was 70%; in data set [10] it was above 90%; in data set [11], “Dose-dependent effect”. In addition, the minimal inhibitory concentration (MIC) was 1.6 µg/mL (≈ 4.81 µM) in the data set on Staphylococcus aureus [1]; 1.6 µg/mL (≈ 4.81 µM) with Staphylococcus aureus [2]; 1.6 µg/mL (≈ 4.81 µM) in the data set on Staphylococcus aureus [3]; at most 0.4 µg/mL in the data set on Staphylococcus aureus [4]; 3.13 µg/mL (≈ 9.42 µM) in the data set on Staphylococcus aureus [5].
Regarding `CC(=S)NCC1CN(c2ccc(-c3nc(C)no3)c(F)c2)C(=O)O1` (racemic), the Activity result in data set [12] is listed as “Toxic”; in the data set with HepG2 [13] it was 40%; with HepG2 [14], “Toxic”; in the data set with HaCaT [15], above 50%; in data set [16], below 10%. In addition, the MIC was 1.6 µg/mL (≈ 4.57 µM) in the data set with Staphylococcus aureus [1]; 1.6 µg/mL (≈ 4.57 µM) with Staphylococcus aureus [2]; 0.8 µg/mL (≈ 2.28 µM) with Staphylococcus aureus [3]; at most 0.4 µg/mL with Staphylococcus aureus [4]; 1.6 µg/mL (≈ 4.57 µM) in the data set on Staphylococcus aureus [5].
Take `Cc1noc(-c2ccc(N3CC(Cn4cccn4)OC3=O)cc2)n1` (racemic): the MIC with Staphylococcus aureus [1], in the data set on Staphylococcus aureus [2], in the data set with Staphylococcus aureus [3], with Staphylococcus aureus [4] and in the data set with Staphylococcus aureus [5] was above 50 µg/mL in each case.
`Cc1noc(-c2ccc(N3CC(Cn4cccn4)OC3=O)cc2F)n1` (racemic): the MIC in the data set on Staphylococcus aureus [1], in the data set on Staphylococcus aureus [2], in the data set with Staphylococcus aureus [3], with Staphylococcus aureus [4] and in the data set on Staphylococcus aureus [5] was above 50 µg/mL throughout.
Take `Cc1noc(-c2ccc(N3CC(Cn4ccnc4)OC3=O)cc2)n1` (racemic): the MIC in the data set with Staphylococcus aureus [1], in the data set on Staphylococcus aureus [2], with Staphylococcus aureus [3], in the data set with Staphylococcus aureus [4] and in the data set with Staphylococcus aureus [5] was above 50 µg/mL each time.
As to `Cc1noc(-c2ccc(N3CC(Cn4ccnc4)OC3=O)cc2F)n1` (racemic), the MIC in the data set on Staphylococcus aureus [1], in the data set with Staphylococcus aureus [2], in the data set with Staphylococcus aureus [3], in the data set with Staphylococcus aureus [4] and in the data set on Staphylococcus aureus [5] was above 50 µg/mL in each case.
Turning to `Cc1noc(-c2ccc(N3CC(Cn4cncn4)OC3=O)cc2)n1` (racemic), the MIC in the data set on Staphylococcus aureus [1], in the data set on Staphylococcus aureus [2], in the data set on Staphylococcus aureus [3], with Staphylococcus aureus [4] and in the data set with Staphylococcus aureus [5] was above 50 µg/mL in each case.
With `Cc1noc(-c2ccc(N3CC(Cn4cncn4)OC3=O)cc2F)n1` (racemic), the MIC in the data set with Staphylococcus aureus [1], with Staphylococcus aureus [2], with Staphylococcus aureus [3], with Staphylococcus aureus [4] and in the data set on Staphylococcus aureus [5] was above 50 µg/mL throughout.
For `CC(=O)NC[C@H]1CN(c2ccc(N3CCOCC3)c(F)c2)C(=O)O1` [LINEZOLID], the values for the Activity entry (with HaCaT [15]; in [17]; in the data set with HepG2 [6]) were “Toxic”, “Non-toxic” and “Non-toxic”, respectively. In addition, the minimal inhibitory concentration (MIC) in the data set on Staphylococcus aureus [1] was 3.13 µg/mL (≈ 9.28 µM); in the data set on Staphylococcus aureus [2], 3.13 µg/mL (≈ 9.28 µM); with Staphylococcus aureus [3], 1.6 µg/mL (≈ 4.74 µM); in the data set on Staphylococcus aureus [4] it was 0.8 µg/mL (≈ 2.37 µM); in the data set on Staphylococcus aureus [5], at most 0.4 µg/mL.
